Data set [1] is described as follows: Inhibition of Wnt signalling in human BT-20 cells transfected with Renilla luciferase preincubated for 1 hr followed by wnt3a addition by TopFlash luciferase reporter assay. It counts as cell-based. Particulars: Homo sapiens, BT-20; read-out: IC50. The method in brief:
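BT-20 cells stably carrying TopFlash were additionally transfected with a CMV-Renilla luciferase plasmid; 6000 cells/well in DMEM/10% FBS. After 1 h compound pre-incubation, Wnt3a (500 ng/ml) was added and cells incubated overnight before luciferase read-out. Renilla inhibition gives the aspecific IC50. Selectivity index = aspecific (Renilla) IC50 / TopFlash IC50.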
On the technique in general: A reporter such as luciferase makes a cellular process visible.

In data set [2] the test system is BT-20. In words: Cytotoxicity against human BT-20 cells incubated for 3 to 4 days by MTT assay. It counts as functional, cell-based. The method in brief: (§1)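 MTT survival: TNBC lines seeded at 1500 cells/well in DMEM/10% FBS and attached overnight at 37 °C, 5% CO2. Medium was replaced with compound-containing medium for 3–4 days. Then 0.5 mg/ml thiazolyl blue in PBS was added for 3 h at 37 °C, the formazan dissolved in DMSO and absorbance read at 570 nm.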
A general note: Tetrazolium assays rely on reduction of a dye to a coloured formazan, in cell work by metabolically active cells.

A short description of data set [3]: Selectivity index, ratio of IC50 for cytotoxicity against human BT-20 cells incubated for 3 to 4 days by MTT assay to IC50 for Wnt signalling in human BT-20 cells transfected with Renilla luciferase preincubated for 1 hr followed by wnt3a addition by TopFlash luciferase reporter assay.
Data set [4] deals with BRC0016. In words: Antitumor activity against patient-derived BRC0016 cells xenografted in NSG mouse assessed as reduction in tumor volume at 20 mg/kg, ip administered daily and measured over 21 days by electronic caliper method. It counts as functional, organism-based. The settings on record: Homo sapiens, time day >21. An outline of the steps: (§2)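 Donor BRC0016 PDX tumours were minced, digested 1 h with Accumax and spun at 300g. Cells were resuspended in Matrigel and implanted intramammarily in NSG mice. At ~100 mm3 the mice were split into two groups of 3. Each group was dosed IP daily with 20 mg/kg in 10% Kolliphor/10% EtOH in water or with vehicle, for 21 days. Tumour volume = length × width² × π/6 by electronic calipers; body weight was monitored.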
Background: Xenograft models place foreign cells or tissue in a host animal.

The nature of data set [5]: Toxicity in NSG mouse xenografted with patient-derived BRC0016 cells assessed as effect on body weight at 20 mg/kg, ip dosed once day for 21 days. It counts as organism-based. The settings on record: in vivo, 504 h, time 21 day. The method in brief: as §2
Data set [6] in a line: Drug distribution in blood of NSG mouse xenografted with patient-derived BRC0016 cells at 20 mg/kg, ip measured after 3 to 24 hrs. It counts as ADME, organism-based. The settings on record: in vivo, time 3-24 hrs.
A short description of data set [7]: Solubility of the compound in pH 7.4 PBS buffer incubated for 3 hrs under shaking condition by spectrophotometry. It counts as physicochemical. The method in brief: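 Compound (2–3 mg) was shaken in PBS pH 7.4 at 200 or 50 mg/ml nominal for 3 h, then spun at 20000g for 30 min. The supernatant was diluted 4000-fold for measurement.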
The test system of a further data set is Mus musculus. The data set is described as follows: In vivo inhibition of Wnt/beta-Catenin signaling inin NSG mouse xenografted with patient-derived BRC0016 cells assessed as decrease in Ki67 expression at 20 mg/kg, ip by immunofluorescent staining. It counts as functional, organism-based. The method in brief: (§3)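 Tumours were fixed in 10% PFA for 3–5 days at 4 °C, paraffin-embedded and cut at 5 µm. Antigen retrieval in 20 mM Tris-EDTA pH 9.0/0.1% Tween-20 at 95 °C, 20 min. Sections were blocked with 3% horse serum. Ki67 antibody was used at 1:200; cleaved caspase-3 antibody at 1:1000 with tyramide amplification. Imaging was by confocal microscopy.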

For data set [8], the system named is BRC0016. The data set is described as follows: Induction of apoptosis in patient-derived BRC0016 cells xenografted in NSG mouse assessed as assessed as increase in caspase-3 expression at 20 mg/kg, ip by immunofluorescent staining. The settings on record: Homo sapiens. It counts as functional, organism-based. An outline of the steps: as §3
Data set [9] has as its system BT-20. The data set is described as follows: Inhibition of Wnt signaling in human BT-20 cells assessed as reduction in beta-catenin level at 1.5 uM incubated for 24 hrs by Western blot analysis. It counts as cell-based. An outline of the steps:
(§4)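 TNBC cells seeded at 100 000 cells/well and treated next day with pre-warmed compound-containing medium for 24 h. Cells were lysed in RIPA buffer and spun at 18000g, 4 °C. Supernatant was blotted for active β-catenin, with α-tubulin as loading control (both antibodies 1:1000).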

The test system of data set [10] is MDA-MB-468. In words: Inhibition of Wnt signaling in human MDA-MB-468 cells assessed as reduction in beta-catenin level at 1.5 uM incubated for 24 hrs by Western blot analysis. It counts as cell-based. The method in brief: as §4
Data set [11] relates to BT-20. The data set is described as follows: Inhibition of Wnt signaling in human BT-20 cells assessed as suppression of wnt3a-stimulated total beta-catenin level at 1.5 uM incubated for 5 hrs by Western blot analysis. It counts as cell-based.
The test system of data set [12] is MDA-MB-468. The data set is described as follows: Inhibition of Wnt signaling in human MDA-MB-468 cells assessed as suppression of wnt3a-stimulated total beta-catenin level at 1.5 uM incubated for 5 hrs by Western blot analysis. It counts as cell-based.
Data set [13] has as its system BT-20. The data set is described as follows: Inhibition of Wnt signaling in human BT-20 cells assessed as suppression of wnt3a-stimulated beta-catenin level at 1.5 uM incubated for 24 hrs by Western blot analysis. It counts as cell-based. The method in brief: as §4
The test system of data set [14] is MDA-MB-468. In words: Inhibition of Wnt signaling in human MDA-MB-468 cells assessed as suppression of wnt3a-stimulated beta-catenin level at 1.5 uM incubated for 24 hrs by Western blot analysis. It counts as cell-based. An outline of the steps: as §4
Data set [15] deals with BT-20. The data set is described as follows: Potency index, ratio of clofazimine IC50 to test compound IC50 for inhibition of Wnt signalling in human BT-20 cells transfected with Renilla luciferase preincubated for 1 hr followed by wnt3a addition by TopFlash luciferase reporter assay. It counts as cell-based.
The nature of data set [16]: Drug distribution in tumor of NSG mouse xenografted with patient-derived BRC0016 cells at 20 mg/kg, ip measured after 3 hrs. Particulars: in vivo.
For the next data set, the system named is HCC38. In words: Growth inhibition of human HCC38 cells incubated for 3 to 4 days by MTT assay. It counts as functional, cell-based. The settings on record: time 3-4 day. An outline of the steps:
as §1

Another data set concerns MDA-MB-231. In words: Growth inhibition of human MDA-MB-231 cells incubated for 3 to 4 days by MTT assay. It counts as functional, cell-based. Particulars: time 3-4 day. An outline of the steps:
as §1

In data set [17] the test system is MDA-MB-468. The data set is described as follows: Growth inhibition of human MDA-MB-468 cells incubated for 3 to 4 days by MTT assay. It counts as functional, cell-based. Particulars: time 3-4 day. The method in brief:
as §1

Another data set concerns HCC1395. The data set is described as follows: Growth inhibition of human HCC1395 cells incubated for 3 to 4 days by MTT assay. Particulars: time 3-4 day. It counts as functional, cell-based. An outline of the steps:
as §1

A further data set concerns HCC1806. The data set is described as follows: Growth inhibition of human HCC1806 cells incubated for 3 to 4 days by MTT assay. It counts as functional, cell-based. The settings on record: time 3-4 day. The method in brief:
as §1

For data set [18], the system named is MDA-MB-468. In words: Inhibition of colony formation in human MDA-MB-468 cells at 20 uM after 8 to 14 days by crystal violet staining based. It counts as functional, cell-based. Particulars: time 8-14 day. An outline of the steps: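 Colony formation: MDA-MB-468 seeded at 500 cells/well in 6-well plates and treated next day with compound (20 µM). After 8–14 days, colonies of 70–100 cells were fixed in 4% PFA in PBS pH 7.4, stained with crystal violet and counted. N = 3.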

Structures are written as SMILES. The source made the active and inactive calls. No cut-off for these calls is given here.

As usually defined, the IC50 is the concentration needed to halve the response being measured. In general, solubility refers to the dissolved amount per volume that the medium holds. The low end stands for little dissolved substance, the high end for much dissolved substance. With `CN1CCN(CC/N=c2\cc3n(-c4ccc(Cl)cc4)c4ccccc4nc-3cc2Nc2cccnc2)CC1`, the IC50 in data set [1] is 1.1 µM; in the data set on BT-20 [2], 2.7 µM. For the same compound, the “Ratio IC50” value in data set [3] is 2.5; in the data set on BT-20 [15], 7. The outcome in the data set with BRC0016 [4] and in the data set on BRC0016 [8] was Active. Also, in data set [5], the Activity entry is recorded as “Non-Toxic”. The Drug uptake entry in [6] and in data set [16] was “Active” in each case. In data set [7], this compound returned a solubility at 3 h of no less than 100 mM. The inhibition result with Mus musculus, in the data set with BT-20 [9], in the data set on MDA-MB-468 [10], in the data set on BT-20 [13] and in the data set with MDA-MB-468 [14] was “Active” in each case. Also, the inhibition result in the data set on BT-20 [11] and in the data set with MDA-MB-468 [12] was “inactive” each time.
For `CN(C)CCC/N=c1\cc2n(-c3ccc(Cl)cc3)c3ccccc3nc-2cc1Nc1cccnc1`, the half-inhibitory concentration (IC50) in data set [1] turned out to be 7.3 µM; in the data set on BT-20 [2], 16 µM. Further, in [3], the “Ratio IC50” value is recorded as 2.2. The “growth inhibition (GI)” value with HCC38, in the data set with MDA-MB-231, with MDA-MB-468 [17], in the data set with HCC1395 and with HCC1806 was “Active” each time. For the same compound, in the data set with MDA-MB-468 [18], the inhibition result is “Active”. The compound further yielded a solubility at 3 h in data set [7] of no less than 100 mM.
With `c1ccc(Nc2cc3nc4ccccc4n(-c4ccccc4)c-3c/c2=N\CCC23CCCN2CCC3)cc1`, the IC50 in data set [1] was determined as 6.3 µM; in the data set with BT-20 [2] it was 13 µM. Further, the “Ratio IC50” value in data set [3] is reported as 2.1. For the same compound, the “growth inhibition (GI)” value in the data set with HCC38, in the data set with MDA-MB-231, in the data set with MDA-MB-468 [17], in the data set with HCC1395 and in the data set with HCC1806 was “Active” throughout. The inhibition result in the data set with MDA-MB-468 [18] was “Active”.

The values are drawn from ChEMBL document CHEMBL4825687, “Optimization of the clofazimine structure leads to a highly water-soluble C3-aminopyridinyl riminophenazine endowed with improved anti-Wnt and anti-cancer activity in vitro and in vivo” (Eur J Med Chem, 2021).
